Measured values taken from ChEMBL document CHEMBL5357066, “Development of Novel Membrane Disrupting Lipoguanidine Compounds Sensitizing Gram-Negative Bacteria to Antibiotics” (ACS Med Chem Lett, 2024).
In brackets after ≈: the same amount, converted by molar mass.

How the values were obtained:
Pseudomonas aeruginosa [1] = experiment: Antibacterial activity against Pseudomonas aeruginosa NCTC 13437 assessed as bacterial growth inhibition incubated for overnight by microbroth dilution method; assay type: functional
How it was run: (§1)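 Broth microdilution in Tryptic Soy Broth. DMSO stocks were diluted in TSB as 2-fold series. Overnight TSB cultures were back-diluted to OD 0.01 and mixed 1:1 with compound. Incubation was overnight at 37 °C. MIC was the lowest concentration without visible growth (<0.1 OD600). DMSO vehicle was checked at equivalent concentrations.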

Staphylococcus aureus [2] = experiment: Antibacterial activity against methicillin sensitive Staphylococcus aureus ATCC 9144 assessed as bacterial growth inhibition incubated for overnight by microbroth dilution method; assay type: functional
How it was run: (§2)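 Microbroth dilution in Tryptic Soy Broth. DMSO stocks were diluted in TSB as 2-fold series. Overnight TSB cultures were back-diluted to OD 0.01 and mixed 1:1 with compound. Incubation was overnight at 37 °C. MIC is the lowest concentration with no visible growth (<0.1 OD600). DMSO at equivalent concentrations was checked.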

Staphylococcus aureus [3] = experiment: Antibacterial activity against methicillin resistant Staphylococcus aureus NCTC 13616 assessed as bacterial growth inhibition incubated for overnight by microbroth dilution method; assay type: functional; how it was run: as §2
Staphylococcus aureus [4] = experiment: Antibacterial activity against methicillin resistant Staphylococcus aureus USA 300 assessed as bacterial growth inhibition incubated for overnight by microbroth dilution method; assay type: functional; how it was run: as §2
Enterococcus faecalis [5] = experiment: Antibacterial activity against vancomycin resistant Enterococcus faecalis NCTC 12201 assessed as bacterial growth inhibition incubated for overnight by microbroth dilution method; assay type: functional; how it was run: as §2
Enterococcus faecium = experiment: Antibacterial activity against vancomycin resistant Enterococcus faecium NCTC 12204 assessed as bacterial growth inhibition incubated for overnight by microbroth dilution method; assay type: functional; how it was run: as §2
Acinetobacter baumannii [6] = experiment: Antibacterial activity against Acinetobacter baumannii AYE assessed as bacterial growth inhibition incubated for overnight by microbroth dilution method; assay type: functional; how it was run: as §1
Acinetobacter baumannii [7] = experiment: Antibacterial activity against Acinetobacter baumannii ATCC 17978 assessed as bacterial growth inhibition incubated for overnight by microbroth dilution method; assay type: functional; how it was run: as §1
Pseudomonas aeruginosa [8] = experiment: Antibacterial activity against Pseudomonas aeruginosa PAO1 assessed as bacterial growth inhibition incubated for overnight by microbroth dilution method; assay type: functional; how it was run: as §1
Escherichia coli [9] = experiment: Antibacterial activity against Escherichia coli NCTC 12923 assessed as bacterial growth inhibition incubated for overnight by microbroth dilution method; assay type: functional; how it was run: as §1
Klebsiella pneumoniae [10] = experiment: Synergistic antibacterial activity against Klebsiella pneumoniae NCTC 13368 assessed as rifampicin MIC at <=0.25 times MIC incubated for overnight by microbroth dilution checkerboard assay; assay type: functional
How it was run: (§3)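 Checkerboard microdilution under MIC conditions (TSB, overnight, 37 °C). Two-fold series of each agent were combined on one plate before bacteria were added, and single-agent MICs were measured on the same plate. FIC = sum of combination MIC/alone MIC for each agent, taken from the most synergistic well. Three independent repeats, mean ± SD. ≤0.5 was taken as strong synergy and 0.5–<1 as weak.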

Klebsiella pneumoniae [11] = experiment: Synergistic antibacterial activity against […] Klebsiella pneumoniae M6 assessed as rifampicin MIC at <=0.25 times MIC incubated for overnight by microbroth dilution checkerboard assay; assay type: functional
How it was run: (§4)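 Checkerboard run under the MIC conditions (TSB, overnight, 37 °C). Antibiotic and lipoguanidine 2-fold series were combined on one plate before bacteria were added. Growth/no-growth was scored as for the MIC (<0.1 OD600). Single-agent MICs were measured on the same plates. Three independent repeats were done.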

Acinetobacter baumannii [12] = experiment: Synergistic antibacterial activity against Acinetobacter baumannii AYE assessed as rifampicin MIC at <=0.25 times MIC incubated for overnight by microbroth dilution checkerboard assay; assay type: functional; how it was run: as §3
Acinetobacter baumannii [13] = experiment: Synergistic antibacterial activity against Acinetobacter baumannii ATCC 17978 assessed as rifampicin MIC at <=0.25 times MIC incubated for overnight by microbroth dilution checkerboard assay; assay type: functional; how it was run: as §3
Pseudomonas aeruginosa [14] = experiment: Synergistic antibacterial activity against Pseudomonas aeruginosa PAO1 assessed as rifampicin MIC at <=0.25 times MIC incubated for overnight by microbroth dilution checkerboard assay; assay type: functional
How it was run: (§5)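 Checkerboard microdilution in Tryptic Soy Broth, run like the MIC assay. Overnight TSB cultures were back-diluted to OD 0.01 and added 1:1 to the combined two-fold series of both agents, then incubated overnight at 37 °C. Growth/no-growth was called at <0.1 OD600. MICs alone were read on the same plates. FIC index came from the most synergistic well; three independent repeats, mean ± SD.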

Pseudomonas aeruginosa [15] = experiment: Synergistic antibacterial activity against Pseudomonas aeruginosa NCTC 13437 assessed as rifampicin MIC at <=0.25 times MIC incubated for overnight by microbroth dilution checkerboard assay; assay type: functional; how it was run: as §5
Escherichia coli [16] = experiment: Synergistic antibacterial activity against Escherichia coli NCTC 12923 assessed as rifampicin MIC at <=0.25 times MIC incubated for overnight by microbroth dilution checkerboard assay; assay type: functional; how it was run: as §3
Staphylococcus aureus [17] = experiment: Antibacterial activity against methicillin sensitive Staphylococcus aureus 1199B assessed as bacterial growth inhibition incubated for overnight by microbroth dilution method; assay type: functional; how it was run: as §2
Klebsiella pneumoniae [18] = experiment: Synergistic antibacterial activity against Klebsiella pneumoniae NCTC 13368 assessed as bacterial growth inhibition incubated for overnight in presence of PBMN by microbroth dilution method relative to control; assay type: functional
How it was run: (§6)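 Adapted broth microdilution in TSB. The test compound was in a 2-fold dilution series, with PMBN added at a fixed 30 µg/mL. Bacteria at OD 0.02 were added, and plates were incubated overnight at 37 °C. Growth/no growth was read as for the MIC (<0.1 OD600).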

Klebsiella pneumoniae [19] = experiment: Synergistic antibacterial activity against Klebsiella pneumoniae M6 assessed as bacterial growth inhibition incubated for overnight in presence of PBMN by microbroth dilution method relative to control; assay type: functional; how it was run: as §6
Acinetobacter baumannii [20] = experiment: Synergistic antibacterial activity against Acinetobacter baumannii AYE assessed as bacterial growth inhibition incubated for overnight in presence of PBMN by microbroth dilution method relative to control; assay type: functional; how it was run: as §6
Acinetobacter baumannii [21] = experiment: Synergistic antibacterial activity against Acinetobacter baumannii ATCC 17978 assessed as bacterial growth inhibition incubated for overnight in presence of PBMN by microbroth dilution method relative to control; assay type: functional; how it was run: as §6
Pseudomonas aeruginosa [22] = experiment: Synergistic antibacterial activity against Pseudomonas aeruginosa PAO1 assessed as bacterial growth inhibition incubated for overnight in presence of […] by microbroth dilution method relative to control; assay type: functional
How it was run: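 Fixed-concentration combination MIC in TSB. The first agent was set in a two-fold dilution series (100 µL/well), then 50 µL/well of the second agent at a fixed concentration was added; PMBN was fixed at 30 µg/mL. Bacteria at OD 0.02 (50 µL) went into 150 µL of compounds, overnight at 37 °C. MIC was the lowest concentration without visible growth (<0.1 OD600).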

Pseudomonas aeruginosa [23] = experiment: Synergistic antibacterial activity against Pseudomonas aeruginosa NCTC 13437 assessed as bacterial growth inhibition incubated for overnight in presence of PBMN by microbroth dilution method relative to control; assay type: functional; how it was run: as §6
Escherichia coli [24] = experiment: Synergistic antibacterial activity against Escherichia coli NCTC 12923 assessed as bacterial growth inhibition incubated for overnight in presence of PBMN by microbroth dilution method relative to control; assay type: functional; how it was run: as §6
Klebsiella pneumoniae [25] = experiment: Synergistic antibacterial activity against Klebsiella pneumoniae NCTC 13368 assessed as fold change in rifampicin MIC at <=0.25 times MIC incubated for overnight by microbroth dilution checkerboard assay relative to rifampicin alone; assay type: functional; how it was run: as §4
Acinetobacter baumannii [26] = experiment: Synergistic antibacterial activity against Acinetobacter baumannii AYE assessed as fold change in rifampicin MIC at <=0.25 times MIC incubated for overnight by microbroth dilution checkerboard assay relative to rifampicin alone; assay type: functional; how it was run: as §3
Acinetobacter baumannii [27] = experiment: Synergistic antibacterial activity against Acinetobacter baumannii ATCC 17978 assessed as fold change in rifampicin MIC at <=0.25 times MIC incubated for overnight by microbroth dilution checkerboard assay relative to rifampicin alone; assay type: functional; how it was run: as §3
Pseudomonas aeruginosa [28] = experiment: Synergistic antibacterial activity against Pseudomonas aeruginosa PAO1 assessed as fold change in rifampicin MIC at <=0.25 times MIC incubated for overnight by microbroth dilution checkerboard assay relative to rifampicin alone; assay type: functional; how it was run: as §5
Pseudomonas aeruginosa [29] = experiment: Synergistic antibacterial activity against Pseudomonas aeruginosa NCTC 13437 assessed as fold change in rifampicin MIC at <=0.25 times MIC incubated for overnight by microbroth dilution checkerboard assay relative to rifampicin alone; assay type: functional; how it was run: as §5
Escherichia coli [30] = experiment: Synergistic antibacterial activity against Escherichia coli NCTC 12923 assessed as fold change in rifampicin MIC at <=0.25 times MIC incubated for overnight by microbroth dilution checkerboard assay relative to rifampicin alone; assay type: functional; how it was run: as §3
Klebsiella pneumoniae [31] = experiment: Antibacterial activity against Klebsiella pneumoniae M6 assessed as bacterial growth inhibition incubated for overnight by microbroth dilution method
Klebsiella pneumoniae [32] = experiment: Antibacterial activity against ESBL Klebsiella pneumoniae NCTC 13368 assessed as bacterial growth inhibition incubated for overnight by microbroth dilution method
Enterococcus faecalis [33] = experiment: Antibacterial activity against vancomycin sensitive Enterococcus faecalis NCTC 775 assessed as bacterial growth inhibition incubated for overnight by microbroth dilution method
Erythrocyte = experiment: Hemolytic activity in human Red blood cells at 512 microg/ml measured after 1 hrs by absorbance based assay; assay type: toxicity, cell-based; conditions: dose 512 µg/ml
How it was run: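 Titrations in PBS were incubated with freshly collected human red blood cells for 1 h at 37 °C. Controls were 0.1% Triton-X-100 (full lysis) and PBS alone (no lysis). After centrifugation, supernatant OD550 was read. % haemolysis = (AP−AB)/(AC−AB)×100. Data are means and standard error of three biological replicates.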

SMILES	MIC (Pseudomonas aeruginosa [1]) [µg/mL]	MIC (Staphylococcus aureus [2]) [µg/mL]	MIC (Staphylococcus aureus [3]) [µg/mL]	MIC (Staphylococcus aureus [4]) [µg/mL]	MIC (Enterococcus faecalis [5]) [µg/mL]	MIC (Enterococcus faecium) [µg/mL]	MIC (Acinetobacter baumannii [6]) [µg/mL]	MIC (Acinetobacter baumannii [7]) [µg/mL]	MIC (Pseudomonas aeruginosa [8]) [µg/mL]	MIC (Escherichia coli [9]) [µg/mL]	MIC (Klebsiella pneumoniae [10]) [µg/mL]	MIC (Klebsiella pneumoniae [11]) [µg/mL]	MIC (Acinetobacter baumannii [12]) [µg/mL]	MIC (Acinetobacter baumannii [13]) [µg/mL]	MIC (Pseudomonas aeruginosa [14]) [µg/mL]	MIC (Pseudomonas aeruginosa [15]) [µg/mL]	MIC (Staphylococcus aureus [17]) [µg/mL]	fold change (FC) (Klebsiella pneumoniae [25])	fold change (FC) (Acinetobacter baumannii [26])	fold change (FC) (Acinetobacter baumannii [27])	also measured
CCCCC/C=C\C/C=C\CCCCCCCCNC(=N)NCCCCCCCCNC(=N)N	> 128	2 (≈ 4.19 µM)	4 (≈ 8.39 µM)	2 (≈ 4.19 µM)	4 (≈ 8.39 µM)	2 (≈ 4.19 µM)	16 (≈ 33.6 µM)	4 (≈ 8.39 µM)	> 128	8 (≈ 16.8 µM)	8	0.5	1	1	16	16	2 (≈ 4.19 µM)	>=4	>=4	>=4	MIC (Escherichia coli [16]): 8 µg/mL; inhibition (INH) (Klebsiella pneumoniae [18]): <20%; inhibition (INH) (Klebsiella pneumoniae [19]): <20%; inhibition (INH) (Acinetobacter baumannii [20]): <20%; inhibition (INH) (Acinetobacter baumannii [21]): <20%; inhibition (INH) (Pseudomonas aeruginosa [22]): <20%; inhibition (INH) (Pseudomonas aeruginosa [23]): <20%; inhibition (INH) (Escherichia coli [24]): <20%; fold change (FC) (Pseudomonas aeruginosa [28]): 0; fold change (FC) (Pseudomonas aeruginosa [29]): 0; fold change (FC) (Escherichia coli [30]): 0; MIC (Klebsiella pneumoniae [31]): 16 µg/mL (≈ 33.6 µM); MIC (Klebsiella pneumoniae [32]): 32 µg/mL (≈ 67.1 µM); MIC (Enterococcus faecalis [33]): 4 µg/mL (≈ 8.39 µM)
CCCCCCCCCCCCCCCCCCNC(=N)NCCCCN	> 128	8 (≈ 20.9 µM)	4 (≈ 10.5 µM)	2 (≈ 5.23 µM)	2 (≈ 5.23 µM)	2 (≈ 5.23 µM)	128 (≈ 334 µM)	16 (≈ 41.8 µM)	> 128	> 128	16	16	2	≤ 0.125	16	32	4 (≈ 10.5 µM)	0	>=4	>=4	MIC (Escherichia coli [16]): 4 µg/mL; inhibition (INH) (Klebsiella pneumoniae [18]): <20%; inhibition (INH) (Klebsiella pneumoniae [19]): <20%; inhibition (INH) (Acinetobacter baumannii [20]): <20%; inhibition (INH) (Acinetobacter baumannii [21]): <20%; inhibition (INH) (Pseudomonas aeruginosa [22]): <20%; inhibition (INH) (Pseudomonas aeruginosa [23]): <20%; inhibition (INH) (Escherichia coli [24]): <20%; fold change (FC) (Pseudomonas aeruginosa [28]): 0; fold change (FC) (Pseudomonas aeruginosa [29]): 0; fold change (FC) (Escherichia coli [30]): 0; MIC (Klebsiella pneumoniae [31]): > 128 µg/mL; MIC (Klebsiella pneumoniae [32]): > 128 µg/mL; MIC (Enterococcus faecalis [33]): 2 µg/mL (≈ 5.23 µM)
CCCCCCCCCCCCCCCCNC(=N)NCCCCN	> 128	2 (≈ 5.64 µM)	2 (≈ 5.64 µM)	2 (≈ 5.64 µM)	2 (≈ 5.64 µM)	2 (≈ 5.64 µM)	32 (≈ 90.2 µM)	4 (≈ 11.3 µM)	> 128	32 (≈ 90.2 µM)	2	0.25	≤ 0.125	0.25	2	16	4 (≈ 11.3 µM)	>=4	>=4	>=4	Activity (Erythrocyte): Toxic; fold change (FC) (Pseudomonas aeruginosa [28]): >=4; fold change (FC) (Pseudomonas aeruginosa [29]): 0; MIC (Klebsiella pneumoniae [31]): 8 µg/mL (≈ 22.6 µM); MIC (Klebsiella pneumoniae [32]): > 128 µg/mL; MIC (Enterococcus faecalis [33]): 2 µg/mL (≈ 5.64 µM)
